Active and inactive are the calls of the source. The calls are words filed in the database; no cut-off is given here. Where only a bound is given, the exact number is not on record here.

In one data set the test system is CHO-MG. Nature of the data set: Inhibition of polyamine uptake in CHO-MG cells. Format: functional, cell-based. Conditions: Cricetulus griseus.
Data set [1] concerns Pneumocystis carinii. Nature of the data set: Antimicrobial activity against Pneumocystis carinii infected in Sprague-Dawley rat assessed as reduction of foamy exudates in alveoli at 0.5 mg/kg, intranasally every 2 days 28 days after infection for 21 days. The format is functional, organism-based. Also noted: dose 0.5 mg/kg. Summed up:
(§1)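 Female Sprague-Dawley rats (~120 g) were immunosuppressed with dexamethasone at 1.8 mg/liter in drinking water. After 1 week they received a transtracheal inoculum of 7.5 × 10⁶ trophic forms, plus penicillin i.m. weekly. From infection day 28, they were given 50 μl of a 1 mM solution intranasally every 2 days. After 21 days, lungs were fixed in 4% paraformaldehyde, and paraffin sections were H&E-stained and examined by light microscopy. Inflammation was graded 0–5.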

The test system of data set [2] is Pneumocystis carinii. Nature of the data set: Antimicrobial activity against Pneumocystis carinii infected in Sprague-Dawley rat assessed as increase of open alveolar space at 0.5 mg/kg, intranasally every 2 days 28 days after infection for 21 days. Also noted: dose 0.5 mg/kg. Format: functional, organism-based. The essentials: as §1
Data set [3] relates to Pneumocystis carinii. The data set is described as follows: Antimicrobial activity against Pneumocystis carinii infected in Sprague-Dawley rat assessed as reduction of inflammation at 0.5 mg/kg, intranasally every 2 days 28 days after infection for 21 days. The format is functional, organism-based. Also noted: dose 0.5 mg/kg. Summed up:
as §1

Data set [4] concerns Pneumocystis carinii. Nature of the data set: Antimicrobial activity against Pneumocystis carinii infected in Sprague-Dawley rat assessed as reduction of number of apoptotic alveolar macrophages at 0.5 mg/kg, intranasally every 2 days 28 days after infection for 21 days. The format is functional. Also noted: scale not given: the % may be the effect or the level left. The essentials:
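Lung sections came from infected, dexamethasone-treated rats given 50 μl of 1 mM intranasally every 2 days for 21 days from day 28. Sections were digested with proteinase K (20 μg/ml, room temperature, 10 min), then TdT/fluorescein-12-dUTP labelled (37°C, 1 h) and DAPI-mounted. Apoptotic macrophage percentage was taken as TUNEL+/DAPI+ cells over 10 random 100× fields per slide.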

The nature of data set [5]: Inhibition of polyamine transporter expressed in CHO cells. Format: cell-based.
Data set [6] relates to Pneumocystis carinii. Nature of the data set: Antimicrobial activity against Pneumocystis carinii infected in Sprague-Dawley rat assessed as reduction of organism burden in lungs at 0.5 mg/kg, intranasally every 2 days 28 days after infection for 21 days. Format: functional, organism-based. Also on record: dose 0.5 mg/kg. Summed up: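 The dexamethasone-immunosuppressed, P. carinii-infected female Sprague-Dawley rats were dosed intranasally with 50 μl of a 1 mM solution every 2 days from infection day 28, for 21 days. Cysts were counted in paraffin lung sections stained with modified Grocott's methenamine silver, and burden was graded on a 0–4 scale.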

A short description of data set [7]: Cytotoxicity against Sprague-Dawley rat alveolar macrophages assessed as cell viability at 2 mM after 3 hrs by trypan blue exclusion assay. Conditions: for Activity: macrophage, 3 h, 2000 µM. The format is cell-based, Macrophage. The essentials:
(§2)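 Alveolar macrophages from normal rats (10⁶ per well) were kept in serum-free DMEM with compound for 3 h. They were then stained with 0.4% trypan blue, and unstained viable cells were counted.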

Data set [8] can be described thus: Ratio of IC50 for polyamine uptake in CHO-MG cells to IC50 for polyamine transporter expressed in CHO cells.
For data set [9], the system named is Pneumocystis carinii. Nature of the data set: Antimicrobial activity against Pneumocystis carinii infected in Sprague-Dawley rat assessed as reduction of alveolar septum thickness at 0.5 mg/kg, intranasally every 2 days 28 days after infection for 21 days. The format is functional, organism-based. Also noted: dose 0.5 mg/kg. Summed up:
as §1

In data set [10] the test system is Pneumocystis carinii. The data set is described as follows: Antimicrobial activity against Pneumocystis carinii infected in Sprague-Dawley rat assessed as increase of host survival time at 0.5 mg/kg, intranasally every 2 days 28 days after infection. Format: functional. Summed up: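 Female Sprague-Dawley rats (~120 g) were immunosuppressed with dexamethasone 1.8 mg/liter in drinking water. One week later they were inoculated transtracheally with 7.5 × 10⁶ trophic forms, with weekly intramuscular penicillin. From infection day 28, rats received 50 μl of a 1 mM solution intranasally every 2 days (7–8 rats/group), alongside untreated infected and uninfected controls. Survival was followed to day 84 and compared by Kaplan-Meier/log-rank.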

Data set [11] deals with Pneumocystis carinii. The data set is described as follows: Antimicrobial activity against Pneumocystis carinii infected in Sprague-Dawley rat assessed as reduction of inflammatory cell infiltration at 0.5 mg/kg, intranasally every 2 days 28 days after infection for 21 days. Format: functional, organism-based. Also on record: dose 0.5 mg/kg. The essentials: as §1
For data set [12], the system named is Pneumocystis carinii. The data set is described as follows: Antimicrobial activity against Pneumocystis carinii infected in Sprague-Dawley rat assessed as effect on foamy exudates in alveoli at 0.5 mg/kg, intranasally every 2 days 28 days after infection for 21 days. Format: functional, organism-based. Also noted: dose 0.5 mg/kg. Summed up: as §1
Data set [13] relates to Pneumocystis carinii. Nature of the data set: Antimicrobial activity against Pneumocystis carinii infected in Sprague-Dawley rat assessed as effect on alveolar structure at 0.5 mg/kg, intranasally every 2 days 28 days after infection for 21 days. The format is functional, organism-based. Also noted: dose 0.5 mg/kg. The essentials: as §1
A short description of data set [14]: Cytotoxicity against Sprague-Dawley rat alveolar macrophages assessed as cell viability at 0.4 mM after 3 hrs by trypan blue exclusion assay. Format: cell-based, Macrophage. Conditions: read-out: Activity. Summed up: as §2

`Cl.NCCCCNCCCCNCc1c2ccccc2c(CNCCCCNCCCCN)c2ccccc12`: the IC50 in the data set with CHO-MG is above 100 µM; in data set [5], 0.045 µM. For the same compound, the result with Pneumocystis carinii [1], in the data set with Pneumocystis carinii [2], with Pneumocystis carinii [3], with Pneumocystis carinii [6] and in the data set on Pneumocystis carinii [9] was Active. Moreover, the results for the Activity (in the data set with Pneumocystis carinii [4]; in data set [7]) were 80% and “Non-toxic”, respectively. Further, the “Ratio IC50” value in [8] is listed as above 2222. Further, the Survival with Pneumocystis carinii [10] was 84 days.
As for `Cl.NCCCCNCCCCNCc1ccc(CNCCCCNCCCCN)cc1`, the IC50 turned out to be 50.2 µM with CHO-MG and 0.074 µM in data set [5]. Further, the result in the data set with Pneumocystis carinii [11] and in the data set on Pneumocystis carinii [6] was Active. Also, the result in the data set with Pneumocystis carinii [12], in the data set with Pneumocystis carinii [4] and in the data set on Pneumocystis carinii [13] was inactive. In [7], the Activity result is listed as “Non-toxic”. Moreover, in data set [8], the “Ratio IC50” value is 677. Also, the Survival in the data set with Pneumocystis carinii [10] was determined as 84 days.
Turning to `NCCCCNCCCCNCc1c2ccccc2cc2ccccc12`, the viability at 3 h, 400 µM in data set [14] is below 16%. In [5], this compound registered an IC50 of 0.45 µM.
With `NCCCCNCCCCNCCCCNCc1c2ccccc2cc2ccccc12`, the IC50 was 33.2 µM with CHO-MG and 10.6 µM in [5]. Also, the viability at 3 h, 400 µM in data set [14] is 88%. In data set [7] (Sprague-Dawley, alveolar macrophages, read-out: Activity), the viability at 3 h, 2000 µM was determined as 42%.
On to `Cl.Cl.NCCCCNCc1c2ccccc2cc2ccccc12`, for which the viability at 3 h, 400 µM in data set [14] was below 16%. Half-maximal inhibition in data set [5] (IC50) was put at 7.7 µM. Moreover, in data set [8], the “Ratio IC50” value worked out at 1.

Broadly, the IC50 is the point on the concentration scale where inhibition reaches its midpoint.

Source of the values: ChEMBL document CHEMBL1649301, “Polyamine transport as a target for treatment of Pneumocystis pneumonia” (Antimicrob Agents Chemother, 2009).
